Measured values from PubChem BioAssay AID821 (SRMLSC, 2007).
Calls of active or inactive are those of the source.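 How the source made its calls: active means compounds whose fitted half-maximal concentration for reducing fibroblast viability is 100 µM or lower; inactive means the rest.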

system: not listed separately; assay: LL 47 lung fibroblast growth inhibition, concentration-response, selectivity test for endothelial growth inhibitor program, cellular, luminescent ATP readout (AID 821); conditions: LL 47 lung fibroblast viability, ATP luminescence; at 20 µM (top of the series);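 further: cells exposed to compound for 72 h at 37 °C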;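 on viability: 100% = median of untreated cell-only wells and 0% = no luminescence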
In short: (§1)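 Assay system: LL 47 human lung fibroblasts; Compound: dose series 0.039–20 µM final, 0.2% DMSO; Schedule: 72 h compound treatment at 37 °C after overnight attachment; Technique: CellTiter-Glo luminescence; Evaluation: percent viability relative to untreated wells, EC50 via 4-parameter fit.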

Structure (SMILES)	viability
Cc1ccc(S(=O)(=O)c2c(C)nn(C(C)(C)C)c2OC(=O)c2cccs2)cc1	104% (inactive)
CCc1ccc(-c2nc(CN3CCC(C(=O)NCc4ccc(F)cc4)CC3)c(C)o2)cc1	103% (inactive)
CCOc1ccc(Nc2oc(-c3ccc(Cl)cc3)nc2C#N)cc1	106% (inactive)
COC(=O)c1cc(NC(=O)c2c(Cl)nc3sccn23)cc(C(=O)OC)c1	91.8% (inactive)
CC[n+]1cc(-c2ccccc2)nc(N2CCOCC2)n1	99.9% (inactive)
O=C(Nc1ccc2nn(-c3ccccc3)nc2c1)c1ccc2c(c1)OCO2	121% (inactive)
CC(/C=N/n1cnnc1)=C\c1ccccc1	109% (inactive)
Cc1ccc(-n2c(SCC(=O)Nc3ccc4c(c3)OCO4)nnc2-c2ccccn2)cc1	103% (inactive)
COc1ccc(Cc2nc(C(=O)Nc3ccc(Cl)cc3)cs2)cc1	84.3% (inactive)
CCOc1ccc(NS(=O)(=O)c2ccc(OCC(=O)NCCCOC)cc2)cc1	93.1% (inactive)
O=c1/c(=C/c2ccco2)sc2n1CN(c1cccc(Br)c1)CN=2	106% (inactive)
N#Cc1nc(COc2ccc(-c3ccccc3)cc2)oc1NCCCN1CCOCC1	91.9% (inactive)
CCOC(=O)c1cnc(-n2nc(C)cc2C)nc1NCc1ccc2c(c1)OCO2	96.5% (inactive)
CC1CCCN(c2oc(-c3cccc4ccccc34)nc2C#N)C1 (stereo not drawn)	99.6% (inactive)
CCCCn1c(SCC(=O)Nc2cc(NC(=O)c3ccco3)ccc2C)nc2ccccc2c1=O	99.3% (inactive)
Cn1c(=O)c2c(ncn2CC(=O)Nc2nc(-c3ccccc3Cl)cs2)n(C)c1=O	110% (inactive)
COCCn1c(C)cc(C(=O)CSc2nc3ccccc3o2)c1C	129% (inactive)
CC(C)(C)C1CC=C2C(C#N)=C(N)C(C#N)(C#N)C(c3cccs3)C2C1 (stereo not drawn)	94.4% (inactive)
Cc1c(Cl)cccc1-c1ccc(/C=N/n2cnnc2)o1	98.9% (inactive)
COc1cc2c(C(=O)NCc3ccc4c(c3)OCO4)cn(CC(C)C)c(=O)c2cc1OC	106% (inactive)

system: LL 47 lung fibroblast viability, ATP luminescence; assay: as above; conditions: not given
In short: as §1

Structure (SMILES)	EC50
Cc1ccc(/C=N/Nc2ncc(Cl)cc2Cl)s1	15.2 µM
CCc1ccc(-c2nc(CN3CCC(C(=O)N4CCN(c5ccccc5)CC4)CC3)c(C)o2)cc1	18.7 µM
COc1ccc(OC)c(CCNC(=O)Cn2sc3nc(C)cc(C)c3c2=O)c1	11.7 µM
CCc1[nH]nc2c1C(c1ccc(Br)s1)C(C#N)=C(N)O2 (stereo not drawn)	13.6 µM
O=C(Nc1cccnc1)c1ccc(Br)s1	13.1 µM
CCC(=O)N1c2ccc(S(=O)(=O)CCC(=O)N3CCn4c3nc3ccccc34)cc2CC1C (stereo not drawn)	9.63 µM
CC(=O)SC(C[N+](=O)[O-])c1cn(C(C)=O)c2ccccc12 (stereo not drawn)	11.7 µM
Cc1ccc(C2Oc3ccccc3C3=C2C(c2cccs2)n2ncnc2N3)cc1 (stereo not drawn)	19.1 µM
CCN(CC)CCn1c2ccccc2c2cnc(N)c(C#N)c21	9.65 µM
COc1ccc(C(=O)Oc2c(CN3CCOCC3)cc(Cl)c3cccnc23)cc1	6.15 µM
COC(=O)C(CC(=O)c1ccc(Br)cc1)n1ccnc1 (stereo not drawn)	14.7 µM
Cc1ccc(C(=O)c2c(C)oc3c2C(=O)C(=O)c2ccccc2-3)cc1	3.46 µM
N#Cc1cc2sc3nnc(-c4ccncc4)n3c2cc1C#N	15.6 µM
O=c1[nH]c2cc3c(cc2cc1C(c1nnnn1C1CCCCC1)N1CCSCC1)OCCO3 (stereo not drawn)	19.7 µM
N=c1c2c(ncn1CCN1CCOCC1)Oc1ccc3ccccc3c1C2c1ccccc1 (stereo not drawn)	17.5 µM
Cc1cccc(NC(=O)Nc2cccc(Oc3c(F)c(F)c(F)c(F)c3F)c2)c1	17.5 µM
c1ccc(-c2noc(-c3ccc4c(c3)OCO4)n2)nc1	10.5 µM
CC1(C)CC(=O)C2=C(C1)Oc1nc3ccccc3cc1C2C(C#N)C#N (stereo not drawn)	14.5 µM
O=S(=O)(c1ccc2c(c1)nc(COc1ccc(Cl)cc1)n2CC1CCCO1)N1CCOCC1 (stereo not drawn)	8.4 µM
CN1CCN(S(=O)(=O)c2ccc(NC(=O)Nc3cccc(Cl)c3)cc2)CC1	16.5 µM
Cc1ccccc1-c1nc(CN2CCC(C(=O)NCCCN3CC(C)CC(C)C3)CC2)c(C)o1 (stereo not drawn)	10.6 µM
Cn1c2ccccc2c(=O)c2c(=O)n(C3CCCCC3)c(-c3cccs3)nc21	14.2 µM

Structure (SMILES)	EC50
O=C(/C=C/c1ccc(Cl)cc1)c1cccnc1	19.7 µM
CCOC(=O)c1cnc(-n2nc(C)cc2C)nc1NC1CCCCC1	14.2 µM
N#Cc1c(NCCN)nc(-c2ccco2)c2c1CCCC2	11.7 µM
CCOc1cc(N2CCOCC2)c(OCC)cc1NC(=O)COc1cccc2cccnc12	6.41 µM
CCn1c(SCC(=O)Nc2cc(C)on2)nc2sc3c(c2c1=O)CCCC3	> 10 µM (inactive)
Cc1cccc(N2CCN(C(=O)Cn3sc4nc(C)cc(C)c4c3=O)CC2C)c1 (stereo not drawn)	9.93 µM
COc1ccc(-c2ccc(C#N)c(SCC(=O)Nc3sc4c(c3C#N)CCC4)n2)cc1OC	20.1 µM
CCn1c(=O)cc(C(=O)OC)sc1=Nc1ccc(F)c(F)c1	17.4 µM
COc1cc(N=c2ssnc2Cl)cc(OC)c1OC	15.2 µM
Cc1ccc2[nH]c3c(c2c1)CCCC3=O	> 10 µM (inactive)
O=C1CSC(=S)N1Cc1cccnc1	9.72 µM
CC(=O)Nc1ccc(NC2=Nc3ccccc3N3C2=Nc2c(c(C)nn2-c2ccccc2)C3c2ccccc2)cc1 (stereo not drawn)	12.2 µM
Cc1cc(C)c2c(=O)n(CC(=O)NCCCN3CCN(c4ccccc4F)CC3)sc2n1	10.2 µM
Oc1ccccc1/C=N/Nc1nccnc1Cl	2.08 µM
COc1ccc(CC(=O)Nc2ccc(-c3nnc(-c4ccc(C)cc4)o3)cc2)cc1	12.8 µM
Cc1ccc(S(=O)(=O)N2CCCN(S(=O)(=O)c3ccc(C(F)(F)F)cc3)CC2)cc1	16.1 µM
COC(=O)NC(=C(Cl)Cl)S(=O)(=O)c1ccccc1	12.2 µM
Cc1ccsc1/C=C/c1ccc2cccc(O)c2n1	10.9 µM
CCOC(=O)/C=C/S(=O)(=O)c1ccc(NC(C)=O)cc1	6.96 µM
Cc1ccccc1NS(=O)(=O)c1ccc(N2CCCC2=O)cc1	16.3 µM
O=c1ccsn1Cc1ccccc1	7.57 µM
COc1cc(/C=C/c2ccc3cccc(OC)c3n2)c(OC(C)=O)c([N+](=O)[O-])c1	17.2 µM

Structure (SMILES)	EC50
COc1ccc(C(=O)C(CN2CCOCC2)c2ccccc2)cc1F (stereo not drawn)	5.53 µM
Cc1nn(-c2nc3ccccc3s2)c(N)c1Sc1ccc(F)cc1	12.8 µM
CC(C)CNC(=O)c1coc(=O)c(Br)c1	20.5 µM
COc1ccc(S(=O)(=O)N2N=C(C)Oc3ccccc3C2=O)cc1	19.5 µM
COc1ccc2nc(Nc3nc(CSc4nnnn4-c4ccccc4)cc(=O)[nH]3)nc(C)c2c1	13.8 µM
CCOC(=O)c1sc2nc(C(C)C)c3c(c2c1N)CC(C)(C)OC3	12.4 µM
Oc1c(CN2CCN(c3ccccn3)CC2)cc(Cl)c2cccnc12	5.46 µM
CCOC(=O)C1=C(N)n2c(s/c(=C/c3ccco3)c2=O)=C(C(=O)OC)C1c1ccco1 (stereo not drawn)	9.27 µM
CCN(CCNC(=O)C1CCN(Cc2nc(-c3ccc(Cl)cc3)oc2C)CC1)c1ccccc1	17.8 µM
O=C(Cc1sc(-c2ccccc2Cl)nc1-c1ccccc1)Nc1ccc(F)cc1	19.4 µM
Cc1cc(NC(=O)c2cc(-c3ccncc3)nc3c(C)cccc23)no1	9.48 µM
COc1cccc(C(=O)c2sc(NC(C)C)nc2N)c1	16.1 µM
CCN(CC)CCn1c(=N)n(CCOc2ccccc2)c2ccccc21	10.7 µM
COc1ccc(-c2nnc(Nc3nc4c(OC)cccc4s3)o2)cc1	> 10 µM (inactive)
Cc1ccc(C)n1NC(=O)c1ccccc1O	10.3 µM
CC1(C)Cc2ccccc2C(NNC(=O)c2ccccn2)=N1	11.5 µM
CCc1ccc2c(c1)/C(=C/C(=O)c1cccs1)C(=O)N2	3.48 µM
Cc1cc(C)n(-c2nc3ccccc3c(=O)n2OCC(=O)OCc2ccccc2)n1	4 µM
CCCCOc1ccc(C(=O)C(CN2CCOCC2)c2ccccc2)cc1 (stereo not drawn)	6.5 µM
CCCc1[nH]nc2c1C(c1ccc(Br)s1)C(C#N)=C(N)O2 (stereo not drawn)	9.62 µM
COc1cccc(C(=O)Oc2c(CN3CCOCC3)cc(Cl)c3cccnc23)c1	5.95 µM
c1ccc(-c2nc(N3CCCCCC3)c3ccccc3n2)nc1	1.73 µM

Structure (SMILES)	EC50
COC(=O)/C=C1\C(=O)N(c2nc3ccccc3s2)C(=S)N1c1ccc(F)cc1	17.8 µM
COc1ccc(C2=Nn3c(nnc3C3CCCCC3)SC2)cc1OC	14.1 µM
COCc1cc(CN2CCCC2)c(O)c2ncccc12	11.7 µM
COc1ccc2oc(=O)c(-c3nnc(NCc4ccco4)s3)cc2c1	8 µM
C=CCOC(=O)C1=C(C)NC(SCC(=O)Nc2ccc(C)c(Cl)c2)=C(C#N)C1c1ccco1 (stereo not drawn)	7.76 µM
O=C1CC(c2ccco2)Cc2nc(Nc3nc(-c4ccccc4)c4ccccc4n3)ncc21 (stereo not drawn)	14 µM
Cc1oc(-c2ccc(Cl)cc2)nc1CN1CCC(C(=O)N2CCN(Cc3ccccc3)CC2)CC1	17.5 µM
COc1ccc(-n2nnnc2S(=O)(=O)CC(=O)N2CCCCC2)cc1	6.12 µM
Cc1sc2nc(SCC(=O)C(C)(C)C)n(Cc3ccco3)c(=O)c2c1C	16.9 µM
O=C(Nc1nccs1)c1c(O)c2cccc3c2n(c1=O)CCC3	15.2 µM
CC(C)COC(=O)c1ccc2c(c1O)C(=O)c1ccccc1C2=O	17.9 µM
Cc1ccc(NC(=O)c2cc(NC(=O)c3ccco3)ccc2N2CCCCC2)cc1	18 µM
COc1cc2nc(N3CCN(C(=O)c4ccco4)CC3)nc(N)c2cc1OC	8.04 µM
CCCCCCc1cc2cc(-c3nnc(-c4ccccc4)o3)c(=O)oc2cc1O	20.3 µM
COC(=O)C1=C(O)/C(=C\c2ccc(CNC(=O)C(=O)Nc3ccc(C)cc3)o2)N=C1C	9.27 µM
O=C(Nc1nc(NC(=O)c2ccco2)n(-c2ccccc2)n1)c1ccccc1	11.5 µM
Cc1nc(NC(=O)CSc2nc3cccnc3n2C2CCCCC2)sc1C	8.49 µM
O=C1CC(Sc2nnc(-c3ccccc3O)o2)C(=O)N1c1ccccc1 (stereo not drawn)	20.8 µM
OCc1ccc(O)c2ncccc12	9.4 µM
O=C(Oc1c(CN2CCOCC2)cc(Cl)c2cccnc12)c1ccc(F)cc1	5.32 µM
CN1CCN(CCCN2c3ccccc3Sc3ccc(C(F)(F)F)cc32)CC1	17.9 µM
Cc1sc2ncnc(NCC(C)(C)N3CCOCC3)c2c1C	> 10 µM (inactive)
